From the M2OR odorant receptor database

target: T1, OR1A1 (Homo sapiens) (UniProt Q9P1Q5); settings: stereoisomer not certain
T1 sequence (whole entry): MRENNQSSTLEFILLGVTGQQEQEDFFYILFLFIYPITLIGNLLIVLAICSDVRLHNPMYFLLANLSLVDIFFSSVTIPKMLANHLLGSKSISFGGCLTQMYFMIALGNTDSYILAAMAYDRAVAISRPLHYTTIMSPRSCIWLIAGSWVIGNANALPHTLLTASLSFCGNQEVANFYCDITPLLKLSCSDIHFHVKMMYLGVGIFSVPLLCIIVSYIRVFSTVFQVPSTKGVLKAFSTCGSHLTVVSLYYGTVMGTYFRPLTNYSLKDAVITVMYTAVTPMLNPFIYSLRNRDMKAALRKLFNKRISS
Outline: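 Whether a receptor–molecule pair is responsive (active) rests on the original authors' judgment that its measured signal was statistically different from baseline. Pairs without that judgment are non-responsive (inactive). Sources used varied assay methods, commonly transient luciferase assays in mammalian cell lines.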
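Further: active if original authors judged signal statistically different from baseline.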

Row | Structure (SMILES) | odorant receptor agonist call
1 | CC(C)=CCCC(C)CC=O (configuration not stated) | active
2 | COC(=O)C(C)C | inactive
3 | C=Cc1ccc(O)c(OC)c1 | inactive
4 | CCCCCC1CCC(=O)O1 (configuration not stated) | active
5 | C=CC(=C)CCC=C(C)C | inactive
6 | CCC(=O)O | inactive
7 | CC=CC(=O)C1=C(C)C=CCC1(C)C | inactive
8 | O=C([O-])CCC(=O)[O-].[H+].[H+] | inactive
9 | CC(=O)C1=NCCS1 | inactive
10 | Cc1nccnc1C | inactive
11 | CC(C)=CCCC(C)CCO (configuration not stated) | active
12 | CCC=CCCOC(C)=O | inactive
13 | CCCSSSC | inactive
14 | CCCCS | inactive
15 | CCC=CCC=O | inactive
16 | CC12CCC(CC1=O)C2(C)C (configuration not stated) | inactive
17 | C=CC(O)CCCCC (configuration not stated) | active
18 | CCCCCCC(=O)[O-].[H+] | inactive
19 | CCC(C(=O)O)c1ccccc1 (configuration not stated) | inactive

Row | Structure (SMILES) | odorant receptor agonist call
20 | CCCCCCCCS | active
21 | CN(C)C | inactive
22 | CCCCCCCO | active
23 | CCC(C)COC(C)=O (configuration not stated) | inactive
24 | Cc1occc(=O)c1O | inactive
25 | Cc1cccc(C)c1O | inactive
26 | CCCC(C)C=O (configuration not stated) | inactive
27 | CCCC(O)CC(=O)OCC (configuration not stated) | inactive
28 | CCO | inactive
29 | CC(=O)Oc1ccccc1 | inactive
30 | CSSc1ccoc1C | inactive
31 | CC=CC(=O)C(C)CC (configuration not stated) | inactive
32 | CCCCC(=O)O | inactive
33 | CCCCCc1ccccn1 | active
34 | CCCCCCCCCO | inactive
35 | CCCCC1OC(=O)CC1C (configuration not stated) | inactive
36 | CCCCCCCCCC(=O)[O-].[H+] | inactive
37 | CCCCCC=O | inactive
